Assay [1] has as its system microtubules in A-10 cells. Briefly: Microtubule depolymerization in A-10 cells. The assay is classed as cell-based, rat. The following applies: for fold lower microtubule depolymerizing potency than 3: relative to compound 3; for fold more potent than (±)-1·HCl, microtubule depolymerizing effects: relative to lead (±)-1·HCl; for microtubule depolymerization activity: tested up to 10 µM.

Another assay relates to MDA-MB-435 cells. Briefly: SRB antiproliferative assay, MDA-MB-435. Conditions: for IC50: Homo sapiens, MDA-MB-435, read-out: IC50 ± SD MDA-MB-435; for fold more potent than (±)-1·HCl, antiproliferative activity (MDA-MB-435): relative to lead (±)-1·HCl; for fold lower antiproliferative potency than 3: MDA-MB-435, relative to compound 3. The assay is classed as cell-based. (In SRB staining, fixed cells bind dye roughly in proportion to their protein.)

The target of a further assay is Bovine brain tubulin (Bos taurus, UniProt P81947+Q6B856). Nature of the assay: Inhibition of tubulin assembly. The following applies: for fold more potent than (±)-1·HCl, tubulin assembly: relative to lead (±)-1·HCl. The assay is classed as biochemical.
Bovine brain tubulin, sequence (Q6B856 whole entry): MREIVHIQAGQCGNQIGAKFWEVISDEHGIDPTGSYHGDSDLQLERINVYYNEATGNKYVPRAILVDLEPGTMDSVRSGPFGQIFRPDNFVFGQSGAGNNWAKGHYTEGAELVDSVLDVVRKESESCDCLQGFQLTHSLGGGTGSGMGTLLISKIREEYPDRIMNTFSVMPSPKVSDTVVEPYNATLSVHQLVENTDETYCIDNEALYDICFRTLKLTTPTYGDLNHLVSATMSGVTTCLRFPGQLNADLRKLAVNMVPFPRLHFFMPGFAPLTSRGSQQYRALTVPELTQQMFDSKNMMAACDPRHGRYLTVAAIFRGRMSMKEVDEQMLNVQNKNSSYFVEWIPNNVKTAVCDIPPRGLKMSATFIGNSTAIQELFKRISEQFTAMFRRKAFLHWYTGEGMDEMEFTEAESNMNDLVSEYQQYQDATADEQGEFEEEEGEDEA
Bovine brain tubulin, sequence (P81947 whole entry): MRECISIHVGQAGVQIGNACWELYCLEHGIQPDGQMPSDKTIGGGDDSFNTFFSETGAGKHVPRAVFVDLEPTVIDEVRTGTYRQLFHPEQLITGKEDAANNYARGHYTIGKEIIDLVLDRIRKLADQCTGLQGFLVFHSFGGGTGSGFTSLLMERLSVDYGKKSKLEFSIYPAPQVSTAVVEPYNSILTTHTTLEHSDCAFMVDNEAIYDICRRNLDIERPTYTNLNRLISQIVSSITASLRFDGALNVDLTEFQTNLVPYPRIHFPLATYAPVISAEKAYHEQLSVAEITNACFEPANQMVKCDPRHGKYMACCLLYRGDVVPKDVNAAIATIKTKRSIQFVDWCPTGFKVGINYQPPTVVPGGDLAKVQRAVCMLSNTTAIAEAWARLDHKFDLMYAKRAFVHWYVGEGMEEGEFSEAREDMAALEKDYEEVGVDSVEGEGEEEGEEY
A further assay deals with HeLa cells. Nature of the assay: Cell cycle distribution by flow cytometry. The assay is classed as cell-based. The following applies: 18 h, five-times the IC50. In general terms: Flow cytometry measures light scatter and fluorescence of single cells or particles in a stream.
Another assay concerns SK-OV-3. Briefly: SRB antiproliferative assay, SK-OV-3. The following applies: SK-OV-3 and SK-OV-3 MDR1-M6/6 cell lines. The format is cell-based.
The test system of another assay is HeLa. Nature of the assay: SRB antiproliferative assay, HeLa. The assay is classed as cell-based.
The subject of the next assay is MDA-MB-435 xenografts. Briefly: MDA-MB-435 flank xenograft model. Conditions: ip, 60 mg/kg days 0 and 2, 50 mg/kg day 8; vs untreated control. The assay is classed as in vivo, nude mice. In short, it runs like this: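 Nude mice bilaterally implanted sc in the flank with MDA-MB-435 tumour fragments; dosing began once tumours reached ~200 mm3. Test compound was given ip in PBS containing <5% (v/v) 50:50 Cremophor/DMSO. […] Tumour volumes and body weights were recorded 2–3 times weekly. Final volumes were compared with untreated controls by one-way ANOVA with Dunnett's test.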

Another assay deals with NCI 60-cell line panel. Briefly: NCI cancer cell line panel. The assay is classed as cell-based.
In another assay the test system is IGROVI. Briefly: NCI panel growth inhibition, IGROVI. The assay is classed as cell-based.
The next assay has as its system HeLa WTβIII. Briefly: SRB antiproliferative assay, βIII-tubulin expressing HeLa WTβIII. The format is cell-based. The following applies: Homo sapiens, read-out: IC50 ± SD HeLa WTβIII.

Molecules are shown by their SMILES. Entries after “also recorded” stand apart in the source; their conditions may differ.

Consider `CCN(c1ccc(OC)cc1)c1ncnc2occ(C)c12` [Compound 4, N-Ethyl-N-(4-methoxyphenyl)-5-methylfuro[2,3-d]pyrimidin-4-amine], for which, in assay [1], the “fold lower microtubule depolymerizing potency than 3” value amounted to 2 fold and the “fold more potent than (±)-1·HCl, microtubule depolymerizing effects” value is recorded as “equipotent”. Moreover, in the assay on MDA-MB-435 cells, the IC50 (in general, the concentration needed to halve the response being measured) stood at 8.1 ± 0.5 nM and the “fold more potent than (±)-1·HCl, antiproliferative activity (MDA-MB-435)” value (“fold more potent than (±)-1·HCl … (MDA-MB-435)” for short) is recorded as 1.4–2.1 fold. Besides, the “fold more potent than (±)-1·HCl, tubulin assembly” value at Bovine brain tubulin is recorded as “about 2 fold”. The “accumulation of cells in G2/M” value in the assay on HeLa cells is reported as “significant accumulation of cells in G2/M”.

As to `CSc1ccc(N(C)c2ncnc3occ(C)c23)cc1` [Compound 9, N,5-Dimethyl-N-(4-(methylthio)phenyl)furo[2,3-d]pyrimidin-4-amine], in [1], the “fold lower microtubule depolymerizing potency than 3” value was found to be 2 fold and the “fold more potent than (±)-1·HCl, microtubule depolymerizing effects” value is recorded as “equipotent”. Moreover, in the assay with MDA-MB-435 cells, the IC50 was found to be 12.3 ± 0.9 nM; the “fold lower antiproliferative potency than 3” value turned out to be 3 fold; the “fold more potent than (±)-1·HCl … (MDA-MB-435)” value is recorded as 1.4–2.1 fold. Also, the “fold better than 3, tubulin assembly IC50” value on Bovine brain tubulin (relative to compound 3) came out at 3 fold.

On to `COc1ccc(N(c2ncnc3occ(C)c23)C(C)C)cc1` [Compound 5, N-Isopropyl-N-(4-methoxyphenyl)-5-methylfuro[2,3-d]pyrimidin-4-amine], for which, in [1], the “microtubule depolymerization activity” value is “ineffective”. The IC50 in the assay with MDA-MB-435 cells was found to be 504 ± 28 nM. The “fold less potent (IC50) than 4” value in the assay on MDA-MB-435 cells (antiproliferative, relative to N-Et analogue 4) was determined as 60 fold.

For the compound `CCCCN(c1ccc(OC)cc1)c1ncnc2occ(C)c12` [Compound 7, N-Butyl-N-(4-methoxyphenyl)-5-methylfuro[2,3-d]pyrimidin-4-amine], the 50% inhibitory concentration (IC50) in the assay on MDA-MB-435 cells came to 100 ± 6.5 nM. The “fold more potent than (±)-1·HCl, tubulin assembly” value on Bovine brain tubulin is “about 2 fold”.

On to `COc1ccc(Nc2ncnc3occ(C)c23)cc1` [Compound 2, N-(4-Methoxyphenyl)-5-methylfuro[2,3-d]pyrimidin-4-amine], for which, in assay [1], the “microtubule depolymerization activity” value is “inactive; also recorded: essentially devoid of activity”.

`COc1ccc(/C=C\c2cc(OC)c(OC)c(OC)c2)cc1O` [CA-4, combretastatin A-4]: the “accumulation of cells in G2/M” value in the assay on HeLa cells is reported as “significant accumulation of cells in G2/M”.

In the case of `CCc1ccc(N(C)c2ncnc3occ(C)c23)cc1` [Compound 8, N-Methyl-N-(4-ethylphenyl)-5-methylfuro[2,3-d]pyrimidin-4-amine], the “fold lower microtubule depolymerizing potency than 3” value in assay [1] stood at 30 fold. For the same compound, in the assay with MDA-MB-435 cells, the IC50 came out at 183 ± 13 nM and the “fold lower antiproliferative potency than 3” value came out at 43 fold.

`COc1ccc(N(C)c2ncnc3occ(C)c23)cc1` [Compound 3, N-(4-Methoxyphenyl)-N,5-dimethylfuro[2,3-d]pyrimidin-4-amine]: the “fold more potent than (±)-1·HCl, microtubule depolymerizing effects” value in assay [1] is given as 2.3 fold. Moreover, in the assay with MDA-MB-435 cells, the IC50 stood at 4.3 ± 0.3 nM and the “fold more potent than (±)-1·HCl … (MDA-MB-435)” value is “about 4 fold”. The “fold higher potency than (±)-1·HCl” value in the assay with SK-OV-3 is reported as 5 fold. In the assay on HeLa (HeLa and HeLa WT βIII cell lines), the “fold better activity than (±)-1·HCl” value came out at 4 fold. For the same compound, the “accumulation of cells in G2/M” value in the assay with HeLa cells is “significant accumulation of cells in G2/M”. Also, the “antitumor effect (tumor growth)” value in the assay with MDA-MB-435 xenografts is reported as “statistically significant antitumor effects; also recorded: statistically significant inhibition of tumor growth; also recorded: significantly inhibited tumor growth”. The GI50 – broadly, the concentration that inhibits growth by half – with NCI 60-cell line panel was under 10 nM. For the same compound, in the assay on IGROVI, the GI50 is under 10 nM.

In the case of `CCCN(c1ccc(OC)cc1)c1ncnc2occ(C)c12` [Compound 6, N-(4-Methoxyphenyl)-5-methyl-N-propylfuro[2,3-d]pyrimidin-4-amine], the IC50 in the assay with MDA-MB-435 cells amounted to 27.3 ± 4.5 nM. For the same compound, the “fold more potent than (±)-1·HCl, tubulin assembly” value at Bovine brain tubulin is listed as “about 2 fold”.

As to `CC(=O)O[C@H]1C(=O)[C@@]2(C)[C@H]([C@H](OC(=O)c3ccccc3)[C@]3(O)C[C@H](OC(=O)[C@H](O)[C@@H](NC(=O)c4ccccc4)c4ccccc4)C(C)=C1C3(C)C)[C@]1(OC(C)=O)CO[C@@H]1C[C@@H]2O` [paclitaxel], the IC50 worked out at 2.8 ± 0.36 nM in the assay with HeLa (Homo sapiens, HeLa, read-out: IC50 ± SD HeLa) and 24 ± 3 nM with HeLa WTβIII.

Values taken from PMC5590101 (Journal of medicinal chemistry, 2016).
